# 5HT1a antag: antagonists of human 5-HT1a serotonin receptor; P08908; CHO 5-HT1a Ga15 NFAT-bla reporter, antagonist mode; inhibition, % at 10 µM; actives 0.68% (n = 62,000);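 active = inhibition above the mean of all tested compounds plus 3 SD, cut at about 43% in these data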;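 note: receptor stimulated by 5-CT agonist at 100 nM near EC80; beta-lactamase reporter measured by ratiometric fluorescence of a cleavable substrate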
# 5HT1E ag: activates the human 5-HT1E serotonin receptor. activation, % at 6 µM. CHO 5-HT1E Ga15 NFAT-bla reporter, FRET; 0% DMSO wells, 100% control agonist wells. actives 0.69% (n = 65,000);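 active = activation above a set limit, the screen-wide mean activation plus 3 SD, cut at about 8.5% in these data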;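 note: 100% = positive control agonist at 1 µM giving full maximal response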
# S1P3 agonist: agonists of human S1P3 receptor. activation, % at 4.5 µM. Q99500. actives 0.1% (n = 60,000). S1P3 NFAT-BLA reporter cells, agonism, FRET ratio; relative to 1 µM S1P, basal subtracted;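 active = activation above the screen-wide mean plus 3 SD, cut at about 4.5% in these data, passing the limit was not always enough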
# Target sequence (Q99500 whole entry, looked up): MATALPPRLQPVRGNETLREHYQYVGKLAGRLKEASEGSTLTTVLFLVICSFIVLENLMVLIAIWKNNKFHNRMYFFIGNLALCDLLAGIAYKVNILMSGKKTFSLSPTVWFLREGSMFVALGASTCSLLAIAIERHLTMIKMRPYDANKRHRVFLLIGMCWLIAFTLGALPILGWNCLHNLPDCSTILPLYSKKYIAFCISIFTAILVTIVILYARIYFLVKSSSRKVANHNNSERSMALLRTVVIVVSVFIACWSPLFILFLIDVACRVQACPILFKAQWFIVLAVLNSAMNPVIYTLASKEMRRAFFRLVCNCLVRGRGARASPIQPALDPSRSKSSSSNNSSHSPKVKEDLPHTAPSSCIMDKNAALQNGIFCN
#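 Benchmarks: high control 1 µM S1P / System: stable CHO line with human S1P3, Gα16, NFAT-BLA reporter / Dosing: single compound concentration, 4.5 µM final / Timing: 4 h compound at 37 °C, 2 h substrate at RT / Measured by: FRET β-lactamase substrate fluorescence, excitation 405 nm, 460/535 nm emission ratio, background-subtracted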
# S1P1 ag-PAM: agonists and agonism potentiators of human S1P1 receptor. P21453. S1P1 CRE-bla cells, forskolin, beta-lactamase FRET, potentiator mode; S1P1 agonist co-added at EC20, 2 nM; 100% = saturating reference agonist, 0% = basal. activation, % at 9.5 µM. actives 0.57% (n = 56,000);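 active = activation above a cutoff set at the mean activation of all tested compounds plus 3 SD, cut at about 54% in these data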;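 note: forskolin at 4 µM as EC80 and the EC20 agonist is SEW2871; 100% = SEW2871 at its EC100 plus forskolin at EC80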
# HTR1A agonist: 5-HT1a (human) receptor agonism; actives 0.56% (n = 65,000); AID 567; P08908; activation, % at 10 µM; CHO 5-HT1a Ga15 NFAT-bla reporter, FRET ratio; 0% basal, 100% maximal reference agonist;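 active = activation above the screen-wide mean activation plus 3 SD, cut at about 19% in these data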;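 note: 0% = DMSO wells and 100% = 5-CT at EC100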
# HTR1E antagonist: 5-HT1E (human) receptor antagonism. CHO 5-HT1E Ga15 NFAT-bla reporter, FRET, antagonist. inhibition, % at 6 µM. actives 0.99% (n = 65,000). AID 571;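 active = inhibition above a set limit, the mean inhibition across every tested compound plus 3 SD, cut at about 29% in these data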;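 note: signal is the 460 over 535 nm emission ratio of beta-lactamase substrate; 0% = agonist plus DMSO wells and 100% = wells without agonist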
# * = called active by the depositor; nt = no result given. Most compounds without a hit are left out; they make up all but 2.9% or so of the library.
SMILES,5HT1a antag,5HT1E ag,S1P3 agonist,S1P1 ag-PAM,HTR1A agonist,HTR1E antagonist
CSc1ccc(Cl)c(C(=O)NCc2ccco2)c1,6,-1,0,-7,-4,32*
CCCSc1nnc(NC(=O)Nc2ccccc2)s1,nt,0,-4,17,2,0
O=C(O)CCC(=O)NC1CCCCC1NC(=O)CCC(=O)O (stereo unspecified),-12,0,-2,6,2,-13
Cc1ccc(S(=O)(=O)N2c3ccc(S(N)(=O)=O)cc3CC2C)cc1 (stereo unspecified),7,-1,0,nt,86*,14
COc1ccc(S(=O)(=O)Nc2ccc3c(c2)OCCO3)cc1Cl,10,0,-1,18,0,4
COc1ccc(S(=O)(=O)N2CCC(n3cnc4cc(C(F)(F)F)ccc43)CC2)cc1,-13,22*,0,-10,3,4
CCCn1c(=NC(=O)c2ccco2)c(C(=O)OCC)cc2c(=O)n3ccccc3nc21,22,3,0,nt,7,2
CCOC(=O)C1=C(C)N=C2SC(CC)C(=O)N2C1c1ccc(OC(C)=O)c(OCC)c1 (stereo unspecified),-2,1,nt,nt,1,-5
Cc1ccccc1-n1c(=O)cc(N2CCN(Cc3ccccc3)CC2)[nH]c1=O,5,0,0,-9,-2,-6
Clc1ccc(-c2nc(NCCN3CCOCC3)c3ccccc3n2)cc1,-9,0,-2,-3,45*,3
COc1ccccc1NC(=O)N1CCN(c2cccc(C(F)(F)F)c2)CC1,-10,13*,1,20,3,-4
CCOC(=O)c1c(-c2ccc(C)o2)csc1NC(=O)COC(=O)c1cccs1,50*,1,1,6,2,1
CC1CN(c2ccccc2)C(=O)CS1 (stereo unspecified),10,0,-1,18,0,15
COc1ccc(-c2nnc3n2N=C(c2cccc(Br)c2)CS3)cc1OC,-7,0,-1,-34,2,19
Cc1ccc(S(=O)(=O)NCCC(=O)NC2CCCC2)cc1,1,0,nt,nt,0,-7
COc1ccc(C2N(c3ccc(F)cc3)C(=O)C3CCCN32)cc1 (stereo unspecified),16,0,-2,-12,-6,88*
COc1ccc(O)c(-c2cc(-c3cccs3)[nH]n2)c1,51*,-2,-2,-11,-1,8
CS(=O)(=O)c1nc(-c2ccccc2)cc(C(F)(F)F)n1,110*,3,nt,nt,-9,64*
CCC(C)C(NCc1cccc(C)c1)C(=O)O (stereo unspecified),-2,-2,nt,nt,1,12
Cn1c(Cl)nc2ccccc21,16,7,0,-7,-3,4
CSc1ccccc1NC(=O)c1cccnc1,-12,48*,1,4,-1,-3
O=S(=O)(Nc1ccc2c(c1)OCCO2)c1ccc2oc3ccccc3c2c1,17,0,0,72*,-1,5
Cc1ccc(-n2c(SCC(=O)N3CCOCC3)nnc2-c2cccnc2)cc1C,-4,44*,-1,2,3,-1
COc1ccc(C(=O)OCCNC(=O)c2c(Cl)nc3ccccn23)cc1,4,1,0,-40,5,35*
COc1ccc(-c2cc(C(F)F)nc(-n3nc(C)cc3C)n2)cc1,-12,0,-1,26,83*,-2
SMILES,5HT1a antag,5HT1E ag,S1P3 agonist,S1P1 ag-PAM,HTR1A agonist,HTR1E antagonist
c1ccc2[nH]c(CSc3ncnc4c3oc3ccccc34)nc2c1,21,0,1,44,0,38*
N#CCSc1nnc(-c2ccccc2)c(-c2ccccc2)n1,-7,0,6.3*,22,0,2
O=S(=O)(Nc1nc2ccccc2nc1NCc1ccco1)c1cccs1,22,0,-1,4,-1,1
Cc1ccc(Cl)cc1N1CCN(S(=O)(=O)c2ccc3c(c2)oc(=O)n3C)CC1,6,0,-1,-2,0,20
Cc1cc(=O)n2nc(N3CCCC3C(=O)NCCCN3CCCCC3)sc2n1 (stereo unspecified),-11,-1,1,6,0,-1
O=C(NCC(=O)N(Cc1cccs1)C(C(=O)NC1CCCC1)c1ccncc1)c1ccco1 (stereo unspecified),-4,1,0,-2,-6,-4
CC(C)CN(CC(C)C)c1nnc(N)s1,-8,0,-1,-5,-1,10
COc1ccc(N2C(=O)C3CCCN3C2c2ccccc2OC)cc1 (stereo unspecified),-1,1,-1,-12,2,-7
O=C(C1CCN(Cc2ccc(OCc3ccccc3)cc2)CC1)N1CCCC1,8,11*,-1,-23,-1,-11
CC1=C(C(=O)OC2CCCCC2)C(c2ccco2)C2=C(CC(C)(C)CC2=O)N1 (stereo unspecified),23,0,-1,nt,0,44*
CCOCCCNC(=O)Cc1c(C(=O)O)[nH]c2ccc(Cl)cc12,-2,0,-1,-10,1,6
O=C(NCc1nc(-c2ccccc2)no1)c1ccc2c(c1)OCO2,13,-1,-1,7,0,-1
CCCc1cc(=O)oc2c(C)c3occ(C)c3cc12,40,0,0,nt,-1,39*
O=C(O)CCC(=O)Nc1nnc(C(F)(F)F)s1,-4,-1,-2,7,-2,8
O=C(c1cc(-c2cccnc2)nc2ccc(Br)cc12)N1CCC2(CC1)OCCO2,-3,0,-1,11,0,4
Cc1cc(C(=O)CSc2nnc(-c3ccccc3)n2Cc2ccc3c(c2)OCO3)c(C)n1C,1,1,0,7,-1,-4
O=C(NCCc1c[nH]c2ccccc12)c1ccc(S(=O)(=O)NCc2ccco2)cc1,7,13*,nt,nt,1,10
CCN1CCN(c2ncnc3c2oc2nc(C(C)C)c4c(c23)CCC4)CC1,-19,2,-1,-32,-1,-6
O=C(NC1CC2CCC1C2)C1COc2ccccc2O1 (stereo unspecified),14,-2,-1,-6,-1,-2
CC1CCC2(CC1)NC(=O)N(CC(=O)NC(=O)NC1CCCC1)C2=O (stereo unspecified),-5,0,0,-16,-5,-6
OCCCc1nc2n(n1)C(c1ccccc1Cl)C=C(c1cccs1)N2 (stereo unspecified),44*,-1,-1,23,-4,50*
Cc1ccc(-c2nc(CN(C)C)cc(CN(C)C)c2O)cc1,2,-2,-1,16,-1,-1
